Entries after “also recorded” stand apart in the source; their conditions may differ.
Tests used:
estrogen receptor (ER) [1] = biological target: T1, estrogen receptor (ER) (Homo sapiens, UniProt P03372); assay: ER-CALUX assay, ER-agonistic activity; format: cell-based; conditions: T47D.Luc cells, 24 h; for ER-agonistic Response at 10 μM (% of E2max): relative to E2 (15 pM)
Procedure, shortened: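 T47D.Luc cells (passages 22–25) stably carry pEREtataLuc and were exposed in phenol red-free DMEM/F12 with 5% charcoal/dextran FBS. Cells were seeded at 20,000 cells/cm2 and dosed 24 h later with test compound in DMSO for 24 h. They were then lysed (10 mM Tris, 2 mM DTT, 2 mM EGTA, pH 7.8) and luciferase measured. RLU minus DMSO control gave fold induction relative to E2 (15 pM) maximum.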

estrogen receptor (ER) [2] = biological target: T1, estrogen receptor (ER); assay: ER-CALUX assay, ER-antagonistic activity, co-exposure with E2; format: cell-based; conditions: T47D.Luc cells, 24 h; for ER-antagonistic Response at 25 μM (% of E2 response): in the presence of E2 (5 pM); for Modulation of E2-dependent induction of luciferase activity, in words: combined exposure with E2 (5 pM)
Procedure, shortened: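 ER-CALUX in T47D.Luc cells (passages 22–25) kept in phenol red-free DMEM/F12 with 5% charcoal/dextran FBS. Test compound in DMSO was co-exposed with E2 (5 pM) for 24 h, then cells were lysed at pH 7.8 and luciferase read. IC25/IC50 are concentrations inhibiting E2-induced luciferase by 25/50%, calculated from full dose-response curves. Three independent experiments in triplicate.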

[3] = tested on: ER target gene TFF1 mRNA in MCF-7 cells; assay: Modulation of E2-induced TFF1 mRNA in MCF-7 cells; format: cell-based, human; conditions: 25 μM, 24 h, co-exposure with E2
Procedure, shortened: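 MCF-7 cells (passages 15–18) in phenol red-free DMEM/F12 with 5% charcoal/dextran FBS were co-exposed for 24 h to test compound (25 μM) plus E2 (5 pM). TFF1 mRNA was measured by qRT-PCR: RT 50°C 20 min, 95°C 15 min, then 40 cycles of 95°C 15 s/60°C 60 s. PBGD was the reference gene, with comparative Ct analysis. Three independent experiments, n=6.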

[4] = tested on: AR target gene PSA mRNA in LNCaP cells; assay: Suppression of DHT-induced PSA mRNA in LNCaP cells; format: cell-based, human; conditions: 25 μM, 24-h co-exposure to 1 nM DHT
Procedure, shortened: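 LNCaP cells (passages 4–6) were grown in RPMI-1640 with 10% FBS, then moved to phenol red-free RPMI-1640 with 5% dextran/charcoal-treated serum. After 24 h in fresh medium they were co-treated for 24 h with test compound and DHT (1 nM). PSA mRNA was measured by qRT-PCR (PBGD reference, comparative Ct) and expressed relative to DHT alone. Three independent experiments, n=6.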

[5] = tested on: all cell lines (T47D.Luc, MCF-7, LNCaP, HepaRG); assay: Cytotoxicity, neutral red assay; format: cell-based, human; conditions: up to 25 μM concentration
ER = conditions: ref Hamers et al. 2011; cited from earlier work
AR = conditions: ref Hamers et al. 2011; cited from earlier work
[6] = tested on: ER target gene TFF1 mRNA in MCF-7 cells; assay: Induction of TFF1 mRNA in MCF-7 cells; format: cell-based, human; conditions: 25 μM, 24 h
Procedure, shortened: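 MCF-7 cells (passages 15–18) were moved to phenol red-free DMEM/F12 with 5% charcoal/dextran FBS and 1% non-essential amino acids. After 24 h in fresh medium they were treated for 24 h with 25 μM test compound. TFF1 mRNA was quantified by one-step qRT-PCR (PBGD reference, comparative Ct) and expressed relative to maximal induction by E2 (15 pM). Three independent experiments, n=6.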

[7] = tested on: CAR-dependent CYP2B6 mRNA in HepaRG cells; assay: CAR-agonistic response: induction of CYP2B6 mRNA in differentiated HepaRG cells; format: cell-based, human; conditions: CYP2B6 mRNA, HepaRG, 24 h, relative to PB (2 mM)
Procedure, shortened: (§1)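 Differentiated HepaRG cells (passages 7–9) were grown 14 days in growth medium, then 14 days in differentiation medium, and returned to growth medium 3 days before a 24 h exposure to test compound (0.01–25 μM). CYP2B6 and CYP3A4 mRNA were measured by qRT-PCR (PBGD reference, comparative Ct) relative to PB (2 mM) and RIF (50 μM), respectively. EC25/EC50 were taken from dose-response curves.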

[8] = tested on: CYP2B6 mRNA (CAR-dependent); assay: as above; format: cell-based, human; conditions: human, differentiated HepaRG cells
Procedure, shortened: as §1

[9] = tested on: PXR-dependent CYP3A4 mRNA in HepaRG cells; assay: PXR-agonistic response: induction of CYP3A4 mRNA in differentiated HepaRG cells; format: cell-based, human; conditions: 24 h
Procedure, shortened: as §1

RyRs = conditions: ref Pessah et al. 2009; cited from earlier work
[10] = CYP3A4 mRNA, relative to RIF (50 μM)

T1 sequence (P03372 whole entry): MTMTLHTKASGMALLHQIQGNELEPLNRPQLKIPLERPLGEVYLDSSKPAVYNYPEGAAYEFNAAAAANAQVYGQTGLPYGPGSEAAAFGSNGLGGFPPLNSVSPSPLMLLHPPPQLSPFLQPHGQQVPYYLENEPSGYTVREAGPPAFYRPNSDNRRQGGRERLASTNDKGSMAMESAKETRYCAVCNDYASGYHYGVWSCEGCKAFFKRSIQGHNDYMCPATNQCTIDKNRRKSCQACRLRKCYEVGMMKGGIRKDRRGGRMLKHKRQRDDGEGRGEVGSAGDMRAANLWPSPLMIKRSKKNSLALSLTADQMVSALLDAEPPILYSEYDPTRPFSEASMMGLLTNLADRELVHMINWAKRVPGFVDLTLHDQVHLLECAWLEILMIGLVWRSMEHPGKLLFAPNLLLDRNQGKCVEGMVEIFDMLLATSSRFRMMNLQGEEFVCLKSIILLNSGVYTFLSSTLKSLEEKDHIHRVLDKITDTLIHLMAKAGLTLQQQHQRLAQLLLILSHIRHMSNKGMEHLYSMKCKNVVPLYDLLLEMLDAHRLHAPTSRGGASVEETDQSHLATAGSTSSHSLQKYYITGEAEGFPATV

| Compound | ER-mediated activity (induction of luciferase), in words (estrogen receptor (ER) [1]) | ER-agonistic Response at 10 μM (% of E2max) (estrogen receptor (ER) [1]) | ER-antagonistic Response at 25 μM (% of E2 response) (estrogen receptor (ER) [2]) | Effect on E2-induced TFF1 gene expression, in words [3] | Antiandrogenic activity (suppression of DHT-induced PSA mRNA), in words [4] | Cytotoxicity [5] | ER activity in luciferase reporter gene assays, in words (ER) | AR activity in luciferase reporter gene assays, in words (AR) | Modulation of E2-dependent induction of luciferase activity, in words (estrogen receptor (ER) [2]) | Estrogenicity (TFF1 mRNA induction), in words [6] | CAR-agonistic Maximum response at 5 μM (% of PB max) [7] | CAR-agonistic response EC25 [7] [µM] | EC50 at 24 h [8] [µM] | PXR-agonistic Maximum response at 25 μM (% of RIF max) [9, 10] | Activity towards RyR, in words (RyRs) | PXR-dependent CYP3A4 mRNA induction, in words [9] | PXR-agonistic response EC25 [9, 10] [µM] |
| --- | --- | --- | --- | --- | --- | --- | --- | --- | --- | --- | --- | --- | --- | --- | --- | --- | --- |
| Clc1ccc(Cl)c(-c2c(Cl)ccc(Cl)c2Cl)c1Cl (racemic) [(±)-PCB 136, 2,2',3,3',6,6'-hexachlorobiphenyl] | intermediate effect | 63 % of E2max | 81 % of E2 response | significantly potentiated the E2-induced TFF1 gene expression | significant antiandrogenic activity | no cytotoxicity was observed | ER-agonistic | AR-antagonistic |  |  |  |  |  |  |  |  |  |
| Clc1ccc(Cl)c(-c2c(Cl)ccc(Cl)c2Cl)c1Cl [(+)-PCB 136, 2,2',3,3',6,6'-hexachlorobiphenyl] | estrogenic; also recorded: strong ER-mediated activity | 89 % of E2max | 123 % of E2 response | significantly potentiated the E2-induced TFF1 gene expression |  |  |  |  | slightly potentiated E2-dependent induction of luciferase activity | relatively high estrogenicity | 38 % of PB max | 1.0 | 6.6 | 17 % of RIF max | no significant activity towards the RyR |  |  |
| Clc1ccc(Cl)c(-c2c(Cl)ccc(Cl)c2Cl)c1Cl [(−)-PCB 136, 2,2',3,3',6,6'-hexachlorobiphenyl] | did not induce a significant increase of luciferase activity | 27 % of E2max | 27 % of E2 response | inactive |  |  |  |  | exhibited antiestrogenic effects, especially at higher concentrations |  | 51 % of PB max | 0.7 |  | 38 % of RIF max | activate RyRs | significantly more potent inducer of PXR activity than (+)-PCB 136; also recorded: significantly more potent inducer of CYP3A4 mRNA than (+)-PCB 136 | 7.4 |

Source: article PMC5943194 (Environmental science and pollution research international, 2017)
